Calls of active or inactive are those of the source.
Assays:
Bacillus subtilis [1] = assay: Antibiofilm activity against Bacillus subtilis MTCC 121 after 24 hrs by crystal violet staining based assay; assay type: functional, organism-based; settings: MTCC 121, 24 h
Method in brief: (§1)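 Biofilm inhibition tested for amine esters and esterquats. IC50 values (µg/mL) are the mean of three determinations, with ciprofloxacin as reference.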

Raoultella planticola [2] = assay: Antimicrobial activity against Klebsiella planticola MTCC 530 assessed as growth inhibition after 24 hrs by agar well diffusion method; assay type: functional; settings: MTCC 530, 24 h
Micrococcus luteus [3] = assay: Antimicrobial activity against Micrococcus luteus MTCC 2470 assessed as growth inhibition after 24 hrs by agar well diffusion method; assay type: functional; settings: MTCC 2470, 24 h
Raoultella planticola [4] = assay: Bactericidal activity against Klebsiella planticola MTCC 530 after 24 hrs by serial dilution method; assay type: functional; settings: MTCC 530, 24 h
Staphylococcus aureus [5] = assay: Bactericidal activity against Staphylococcus aureus MLS16 MTCC 2940 assessed as increase in intracellular ROS accumulation in at 0.5 to 2 ug/mL after 24 hrs by DCFHDA staining based fluorometric assay; assay type: functional, organism-based
Method in brief: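 Intracellular ROS measured in cells of mature biofilms using the general ROS fluorescent probe 2′,7′-dichlorofluorescein-diacetate (DCFH-DA), read as increase in fluorescence. Sessile cells and the supernatant were measured separately.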

Bacillus subtilis [6] = assay: Bactericidal activity against Bacillus subtilis MTCC 121 after 24 hrs by serial dilution method; assay type: functional; settings: MTCC 121, 24 h
Staphylococcus aureus [7] = assay: Antibiofilm activity against Staphylococcus aureus MLS16 MTCC 2940 after 24 hrs by crystal violet staining based assay; assay type: functional, organism-based; settings: MLS16 MTCC 2940, 24 h; method in brief: as §1
Micrococcus luteus [8] = assay: Bactericidal activity against Micrococcus luteus MTCC 2470 after 24 hrs by serial dilution method; assay type: functional; settings: MTCC 2470, 24 h
Bacillus subtilis [9] = assay: Antimicrobial activity against Bacillus subtilis MTCC 121 assessed as growth inhibition after 24 hrs by agar well diffusion method; assay type: functional; settings: MTCC 121, 24 h
Staphylococcus aureus [10] = assay: Bactericidal activity against Staphylococcus aureus MTCC 96 after 24 hrs by serial dilution method; assay type: functional; settings: MTCC 96, 24 h
Pseudomonas aeruginosa = assay: Antimicrobial activity against Pseudomonas aeruginosa MTCC 2453 assessed as growth inhibition after 24 hrs by agar well diffusion method; assay type: functional; settings: MTCC 2453, 24 h
Escherichia coli [11] = assay: Bactericidal activity against Escherichia coli MTCC 739 after 24 hrs by serial dilution method; assay type: functional; settings: MTCC 739, 24 h
Staphylococcus aureus [12] = assay: Antimicrobial activity against Staphylococcus aureus MLS16 MTCC 2940 assessed as growth inhibition after 24 hrs by agar well diffusion method; assay type: functional; settings: MLS16 MTCC 2940, 24 h
Staphylococcus aureus [13] = assay: Bactericidal activity against Staphylococcus aureus MLS16 MTCC 2940 after 24 hrs by serial dilution method; assay type: functional; settings: MLS16 MTCC 2940, 24 h
Staphylococcus aureus [14] = assay: Antimicrobial activity against Staphylococcus aureus MTCC 96 assessed as growth inhibition after 24 hrs by agar well diffusion method; assay type: functional; settings: MTCC 96, 24 h
Micrococcus luteus [15] = assay: Antibiofilm activity against Micrococcus luteus MTCC 2470 after 24 hrs by crystal violet staining based assay; assay type: functional, organism-based; settings: MTCC 2470, 24 h; method in brief: as §1
Escherichia coli [16] = assay: Antimicrobial activity against Escherichia coli MTCC 739 assessed as growth inhibition after 24 hrs by agar well diffusion method; assay type: functional; settings: MTCC 739, 24 h
Candida parapsilosis [17] = assay: Fungicidal activity against Candida parapsilosis MTCC 1744 after 24 hrs by serial dilution method; assay type: functional; settings: Lodderomyces parapsilosis, MTCC 1744, 24 h
Nakaseomyces glabratus [18] = assay: Antimicrobial activity against Candida glabrata MTCC 3019 assessed as growth inhibition after 24 hrs by agar well diffusion method; assay type: functional; settings: MTCC 3019, 24 h
Pichia kudriavzevii [19] = assay: Fungicidal activity against Candida krusei MTCC 3020 after 24 hrs by serial dilution method; assay type: functional; settings: MTCC 3020, 24 h
Candida albicans [20] = assay: Fungicidal activity against Candida albicans MTCC 183 after 24 hrs by serial dilution method; assay type: functional; settings: MTCC 183, 24 h
Candida albicans [21] = assay: Antimicrobial activity against Candida albicans MTCC 3958 assessed as growth inhibition after 24 hrs by agar well diffusion method; assay type: functional; settings: MTCC 3958, 24 h
Candida albicans [22] = assay: Antimicrobial activity against Candida albicans MTCC 1637 assessed as growth inhibition after 24 hrs by agar well diffusion method; assay type: functional; settings: MTCC 1637, 24 h
Candida albicans [23] = assay: Antimicrobial activity against Candida albicans MTCC 227 assessed as growth inhibition after 24 hrs by agar well diffusion method; assay type: functional; settings: MTCC 227, 24 h
Candida albicans [24] = assay: Antimicrobial activity against Candida albicans MTCC 183 assessed as growth inhibition after 24 hrs by agar well diffusion method; assay type: functional; settings: MTCC 183, 24 h
Pichia sporocuriosa [25] = assay: Antimicrobial activity against Issatchenkia hanoiensis MTCC 4755 assessed as growth inhibition after 24 hrs by agar well diffusion method; assay type: functional; settings: MTCC 4755, 24 h
Candida albicans [26] = assay: Fungicidal activity against Candida albicans MTCC 854 after 24 hrs by serial dilution method; assay type: functional; settings: MTCC 854, 24 h
[Candida] aaseri [27] = Fungicidal activity against Candida aaseri MTCC 1962 after 24 hrs by serial dilution method; assay type: functional; settings: Yamadazyma aaseri, MTCC 1962, 24 h
Candida parapsilosis [28] = assay: Antimicrobial activity against Candida parapsilosis MTCC 1744 assessed as growth inhibition after 24 hrs by agar well diffusion method; assay type: functional; settings: Lodderomyces parapsilosis, MTCC 1744, 24 h
Candida albicans [29] = assay: Antimicrobial activity against Candida albicans MTCC 854 assessed as growth inhibition after 24 hrs by agar well diffusion method; assay type: functional; settings: MTCC 854, 24 h
Candida albicans [30] = assay: Fungicidal activity against Candida albicans MTCC 3958 after 24 hrs by serial dilution method; assay type: functional; settings: MTCC 3958, 24 h
Candida albicans [31] = assay: Fungicidal activity against Candida albicans MTCC 7315 after 24 hrs by serial dilution method; assay type: functional; settings: MTCC 7315, 24 h
Candida albicans [32] = assay: Fungicidal activity against Candida albicans MTCC 3018 after 24 hrs by serial dilution method; assay type: functional; settings: MTCC 3018, 24 h
Candida albicans [33] = assay: Antimicrobial activity against Candida albicans MTCC 3017 assessed as growth inhibition after 24 hrs by agar well diffusion method; assay type: functional; settings: MTCC 3017, 24 h
Candida albicans [34] = assay: Fungicidal activity against Candida albicans MTCC 4748 after 24 hrs by serial dilution method; assay type: functional; settings: MTCC 4748, 24 h
Candida albicans [35] = assay: Fungicidal activity against Candida albicans MTCC 1637 after 24 hrs by serial dilution method; assay type: functional; settings: MTCC 1637, 24 h
Staphylococcus aureus [36] = assay: Antibiofilm activity against Staphylococcus aureus MTCC 96 after 24 hrs by crystal violet staining based assay; assay type: functional, organism-based; settings: MTCC 96, 24 h; method in brief: as §1
Pichia kudriavzevii [37] = assay: Antimicrobial activity against Candida krusei MTCC 3020 assessed as growth inhibition after 24 hrs by agar well diffusion method; assay type: functional; settings: MTCC 3020, 24 h
Candida albicans [38] = assay: Antimicrobial activity against Candida albicans MTCC 7315 assessed as growth inhibition after 24 hrs by agar well diffusion method; assay type: functional; settings: MTCC 7315, 24 h
[Candida] aaseri [39] = Antimicrobial activity against Candida aaseri MTCC 1962 assessed as growth inhibition after 24 hrs by agar well diffusion method; assay type: functional; settings: Yamadazyma aaseri, MTCC 1962, 24 h
Candida albicans [40] = assay: Fungicidal activity against Candida albicans MTCC 3017 after 24 hrs by serial dilution method; assay type: functional; settings: MTCC 3017, 24 h
Nakaseomyces glabratus [41] = assay: Fungicidal activity against Candida glabrata MTCC 3019 after 24 hrs by serial dilution method; assay type: functional; settings: MTCC 3019, 24 h
Pichia sporocuriosa [42] = assay: Fungicidal activity against Issatchenkia hanoiensis MTCC 4755 after 24 hrs by serial dilution method; assay type: functional; settings: MTCC 4755, 24 h
Candida albicans [43] = assay: Antimicrobial activity against Candida albicans MTCC 3018 assessed as growth inhibition after 24 hrs by agar well diffusion method; assay type: functional; settings: MTCC 3018, 24 h
Candida albicans [44] = assay: Fungicidal activity against Candida albicans MTCC 227 after 24 hrs by serial dilution method; assay type: functional; settings: MTCC 227, 24 h
Candida albicans [45] = assay: Antimicrobial activity against Candida albicans MTCC 4748 assessed as growth inhibition after 24 hrs by agar well diffusion method; assay type: functional; settings: MTCC 4748, 24 h

O=C(O)c1cn(C2CC2)c2cc(N3CCNCC3)c(F)cc2c1=O [CIPROFLOXACIN]
active: Activity (Staphylococcus aureus [5])
1.9 µg/mL: MBC (Raoultella planticola [4]) | MBC (Micrococcus luteus [8]) | MBC (Staphylococcus aureus [10]) | MBC (Escherichia coli [11])
0.4 µg/mL: IC50 (Staphylococcus aureus [7])
0.9 µg/mL: MIC (Raoultella planticola [2]) | MIC (Micrococcus luteus [3]) | MBC (Bacillus subtilis [6]) | MIC (Bacillus subtilis [9]) | MIC (Pseudomonas aeruginosa) | MIC (Staphylococcus aureus [12]) | MBC (Staphylococcus aureus [13]) | MIC (Staphylococcus aureus [14]) | MIC (Escherichia coli [16])
0.6 µg/mL: IC50 (Micrococcus luteus [15])
0.5 µg/mL: IC50 (Bacillus subtilis [1])

CCCCCCCC[N+](C)(CCCCCCCC)CCCCCCCCCCC(=O)OC.[Cl-]
4.6 µg/mL: IC50 (Bacillus subtilis [1])
2 µg/mL: IC50 (Micrococcus luteus [15])
7.8 µg/mL: MBC (Micrococcus luteus [8]) | MIC (Bacillus subtilis [9]) | MIC (Staphylococcus aureus [12])
3.9 µg/mL: MIC (Micrococcus luteus [3]) | MIC (Staphylococcus aureus [14])
4.8 µg/mL: IC50 (Staphylococcus aureus [7])
3.2 µg/mL: IC50 (Staphylococcus aureus [36])
> 125 µg/mL: MBC (Raoultella planticola [4]) | MIC (Pseudomonas aeruginosa) | MBC (Escherichia coli [11]) | MIC (Escherichia coli [16])
31.2 µg/mL: MFC (Candida parapsilosis [17]) | MIC (Nakaseomyces glabratus [18]) | MFC (Pichia kudriavzevii [19]) | MFC (Candida albicans [20]) | MIC (Raoultella planticola [2]) | MIC (Candida albicans [21]) | MIC (Candida albicans [22]) | MIC (Candida albicans [24]) | MIC (Pichia sporocuriosa [25]) | MFC (Candida albicans [26]) | MFC ([Candida] aaseri [27]) | MFC (Candida albicans [30]) | MFC (Candida albicans [32]) | MFC (Candida albicans [34]) | MIC (Pichia kudriavzevii [37]) | MFC (Candida albicans [40]) | MFC (Nakaseomyces glabratus [41]) | MFC (Pichia sporocuriosa [42]) | MIC (Candida albicans [43]) | MFC (Candida albicans [44])
62.5 µg/mL: MIC (Candida parapsilosis [28]) | MFC (Candida albicans [35])
15.6 µg/mL: MIC (Candida albicans [23]) | MIC (Candida albicans [29]) | MBC (Bacillus subtilis [6]) | MFC (Candida albicans [31]) | MIC (Candida albicans [33]) | MBC (Staphylococcus aureus [10]) | MBC (Staphylococcus aureus [13]) | MIC (Candida albicans [38]) | MIC ([Candida] aaseri [39]) | MIC (Candida albicans [45])
